{"data": "Measurements pooled from the literature", "target": "Mitogen-activated protein kinase 3 (MAPK3, Homo sapiens, UniProt P27361)", "note": "Protocols differ between the studies behind these lines."}
{"SMILES": "COc1cc2ncnc(Nc3ccc(Oc4ccccc4)cc3C)c2cc1OC", "read-out": "enzyme activity", "mode": "inhibitor", "concentration": "1 µM", "quantity": "inhibition", "result": "5%"}
{"SMILES": "c1nc2c(Nc3ccc4c(c3)OCCO4)nc(Nc3ccc4c(c3)OCCO4)nc2[nH]1", "read-out": "enzyme activity", "mode": "inhibitor", "concentration": "10 µM", "quantity": "activity vs control", "result": "94%"}
{"SMILES": "CC/C(=N\\NC(=O)NCc1cccc(O)c1)c1ccc(O)c(C)c1O", "read-out": "enzyme activity", "mode": "inhibitor", "concentration": "0.1 µM", "quantity": "inhibition", "result": "-2.7%"}
{"SMILES": "N#CC1c2c([nH]c3c(Cl)c(Cl)ccc23)C(=O)NC12CCCCC2 (racemic)", "read-out": "thermal stability", "method": "DSF", "concentration": "10 µM", "quantity": "ΔTm", "result": "0.1 °C"}
{"SMILES": "CCN1CCN(Cc2ccc(NC(=O)c3ccc(C)c(Oc4ccnc5[nH]ccc45)c3)cc2C(F)(F)F)CC1", "read-out": "target engagement in cells", "mode": "inhibitor", "method": "chemoproteomics", "cells": "A-375", "concentration": "50 nM", "quantity": "inhibition", "result": "-24.5%"}
{"SMILES": "FC(F)(F)Oc1cccc(-c2cnc3ccc(-c4ccncc4)nn23)c1", "read-out": "enzyme activity", "mode": "inhibitor", "method": "radiometric", "concentration": "5 µM", "quantity": "activity vs control", "result": "82%"}
{"SMILES": "Nc1ncnc2occ(-c3ccc(NC(=O)Nc4cc(C(F)(F)F)ccc4F)cc3)c12", "read-out": "cell-free assay", "mode": "inhibitor", "concentration": "20 µM", "quantity": "remaining signal", "result": "100%"}
{"SMILES": "Cn1c(=O)n(-c2ccc(C(C)(C)C#N)cc2)c2c3cc(-c4cnc5ccccc5c4)ccc3ncc21", "read-out": "enzyme activity", "mode": "inhibitor", "concentration": "10 µM", "quantity": "remaining activity", "result": "106%"}
{"SMILES": "CCN1CCN(Cc2ccc(NC(=O)c3ccc(C)c(/C=C/c4cnc5[nH]ccc5c4OC)c3)cc2C(F)(F)F)CC1", "read-out": "target engagement in cells", "mode": "inhibitor", "method": "chemoproteomics", "cells": "A-375", "concentration": "5 µM", "quantity": "inhibition", "result": "-26.3%"}
{"SMILES": "Cn1c2c(Cl)c(Cl)ccc2c2cc(N)[nH]c(=O)c21", "read-out": "thermal stability", "method": "DSF", "concentration": "10 µM", "quantity": "ΔTm", "result": "-0.4 °C"}
{"SMILES": "COc1cc(Nc2c(C#N)cnc3cc(OCCCN4CCN(C)CC4)c(OC)cc23)c(Cl)cc1Cl", "read-out": "cell-free assay", "concentration": "0.5 µM", "quantity": "remaining signal", "result": "98.9%"}
{"SMILES": "CCCS(=O)(=O)Nc1ccc(F)c(C(=O)c2c[nH]c3ncc(-c4ccc(Cl)cc4)cc23)c1F", "read-out": "enzyme activity", "mode": "inhibitor", "concentration": "1 µM", "quantity": "inhibition", "result": "< 20%"}
{"SMILES": "Cc1cc(-n2nc(Cc3cc(F)cc(C(F)(F)F)c3)nc2C)ccc1C(N)=O", "read-out": "cell-free assay", "method": "competition with immobilised ligand", "concentration": "1 µM", "quantity": "remaining binding", "result": "100%"}
{"SMILES": "Cn1c2c(c3ccc(Cl)c(Cl)c31)C(C#N)C1(CCCC1)NC2=O (stereo not shown)", "read-out": "thermal stability", "method": "DSF", "concentration": "10 µM", "quantity": "ΔTm", "result": "-0.2 °C"}
{"SMILES": "COc1cc(Nc2cnc(C#N)c(O[C@H](C)CN(C)C)n2)ncc1-c1cnn(C)c1", "read-out": "enzyme activity", "mode": "inhibitor", "method": "radiometric", "concentration": "1 µM", "quantity": "remaining activity", "result": "96%"}
{"SMILES": "C[C@H](c1ccc(F)cc1)N(Cc1cccc(C(=O)O)c1)C(=O)c1cnc2ccccc2c1", "read-out": "cell-free assay", "method": "competition with immobilised ligand", "concentration": "1 µM", "quantity": "remaining binding", "result": "100%"}
{"SMILES": "O=C(Nc1cnn(-c2csc(C(=O)NC3COC3)c2)c1)Nc1c(F)cccc1Cl", "read-out": "enzyme activity", "mode": "inhibitor", "concentration": "5 µM", "quantity": "remaining activity", "result": "92.4%"}
{"SMILES": "O=C1C(Cl)=C(N2C(=O)CCC2=O)C(=O)c2ccccc21", "read-out": "enzyme activity", "mode": "inhibitor", "concentration": "0.5 µM", "quantity": "remaining activity", "result": "99.3%"}
{"SMILES": "O=C(NC[C@@H]1[C@H]2CN(C(=O)OCc3cc(C(F)(F)F)cc(C(F)(F)F)c3)C[C@@H]12)c1ccc2[nH]nnc2c1", "read-out": "cell-free assay", "method": "competition with immobilised ligand", "concentration": "1 µM", "quantity": "remaining binding", "result": "100%"}
{"SMILES": "CN1CCC2(CC1)NC(=O)c1c(c3ccc(Cl)c(Cl)c3n1C)C2C#N (racemic)", "read-out": "thermal stability", "method": "DSF", "concentration": "10 µM", "quantity": "ΔTm", "result": "0.3 °C"}
{"SMILES": "CN(c1ccnc(CNc2nc(Nc3ccc4c(c3)CC(=O)N4)ncc2C(F)(F)F)n1)S(C)(=O)=O", "read-out": "cell-free assay", "method": "competition with immobilised ligand", "concentration": "1 µM", "quantity": "remaining binding", "result": "96%"}
{"SMILES": "Cn1c2c(c3ccc(Cl)c(Cl)c31)C(C#N)C1(CCOCC1)NC2=O (stereo not shown)", "read-out": "thermal stability", "method": "DSF", "concentration": "10 µM", "quantity": "ΔTm", "result": "0.1 °C"}
{"SMILES": "COc1ccc2c(c1)O[C@H](c1ccc(OC)c(OC)c1)C[C@@H]2NC(=O)C1(c2ccc3c(c2)OC(F)(F)O3)CC1", "read-out": "cell-free assay", "method": "competition with immobilised ligand", "concentration": "1 µM", "quantity": "remaining binding", "result": "100%"}
{"SMILES": "FC(F)c1nc2ccccc2n1-c1nc(N2CCOCC2)nc(N2CCOCC2)n1", "read-out": "enzyme activity", "mode": "inhibitor", "concentration": "10 µM", "quantity": "remaining activity", "result": "106%"}
{"SMILES": "Cc1cc(C)c(-n2ccn3nc(-c4cccnc4)cc23)cc1NC(=O)c1cc(C#N)cc(S(F)(F)(F)(F)F)c1", "read-out": "cell-free assay", "method": "competition with immobilised ligand", "concentration": "0.1 µM", "quantity": "remaining binding", "result": "95.2%"}
{"SMILES": "CC(C)(C)c1nc(-c2cccc(NS(=O)(=O)c3c(F)cccc3F)c2F)c(-c2ccnc(N)n2)s1", "read-out": "enzyme activity", "mode": "inhibitor", "method": "radiometric", "concentration": "1 µM", "quantity": "remaining activity", "result": "92%"}
{"SMILES": "COc1ccc(COc2ccc(Cc3cnc(N)nc3N)cc2OC)cc1", "read-out": "cell-free assay", "concentration": "0.5 µM", "quantity": "remaining signal", "result": "99.1%"}
{"SMILES": "Cc1nc(Cc2cccc(C(F)(F)F)c2)sc1-c1ccc(C(N)=O)nc1", "read-out": "cell-free assay", "method": "competition with immobilised ligand", "concentration": "1 µM", "quantity": "remaining binding", "result": "96%"}
{"SMILES": "Cn1c2c(c3ccc(Cl)c(Cl)c31)C(C#N)C(C)(C)NC2=O (stereo not shown)", "read-out": "thermal stability", "method": "DSF", "concentration": "10 µM", "quantity": "ΔTm", "result": "0.1 °C"}
{"SMILES": "N#CC(c1ccnc(NCCc2cccnc2)n1)c1nc2ccccc2s1 (stereo not shown)", "read-out": "enzyme activity", "mode": "inhibitor", "concentration": "0.5 µM", "quantity": "remaining activity", "result": "99.4%"}
{"SMILES": "CC(C)(C)C(=O)c1sc(NC2CCCCC2)nc1N", "read-out": "enzyme activity", "mode": "inhibitor", "concentration": "10 µM", "quantity": "remaining activity", "result": "73%"}
{"SMILES": "O=C1Nc2ccc(Cl)cc2C1=Cc1cc(Cl)c(O)c(Cl)c1", "read-out": "cell-free assay", "concentration": "0.5 µM", "quantity": "remaining signal", "result": "88.2%"}
{"SMILES": "Cn1nc(C(=O)NCc2ccc(C(=O)O)cc2)cc1-c1ccc2[nH]ccc2c1", "read-out": "cell-free assay", "method": "competition with immobilised ligand", "concentration": "0.1 µM", "quantity": "remaining binding", "result": "94%"}
{"SMILES": "CCC1(CC)NC(=O)c2c(c3ccc(Cl)c(Cl)c3n2C)C1C#N (stereo not shown)", "read-out": "thermal stability", "method": "DSF", "concentration": "10 µM", "quantity": "ΔTm", "result": "0 °C"}
